Source: PubChem BioAssay (several laboratories)
PP5 primary: blocks human protein phosphatase 5 activity. P53041. purified PP5c, OMFP substrate fluorescence. inhibition, % at 6.7 µM. actives 0.18% (n = 320,000);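 active means inhibition above the campaign's mean inhibition across all tested compounds plus 3 SD, cut at about 9.5% in these data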;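 further: 0% = DMSO only and 100% = 100 µM cantharidin control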
PAD4 inh: PAD4 (human) enzyme inhibition | actives 0.41% (n = 330,000) | inhibition, % at 6.36 µM | recombinant PAD4, RCA probe fluorescence polarization;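 active means percent inhibition above a cutoff equal to the mean of all tested compounds plus 3 SD, cut at about 15% in these data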;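 further: 0% = PAD4 with RCA probe and DMSO and 100% = probe without PAD4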
Fh CTSL1 inh: blocks F. hepatica cathepsin L1 in PFM18AAP counter-screen; inhibition, % at 5.96 µM; recombinant F. hepatica cathepsin L1, Z-Leu-Arg-MCA fluorescence; actives 0.49% (n = 300,000);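 active means inhibition above the mean of all tested compounds plus 3 SD, set per screening campaign, cut at about 17% in these data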;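 further: 0% = plate median of test compound wells and 100% = 1 µM Z-Phe-Ala-diazomethylketone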
UCH37 DUB inh: human UCH37 deubiquitinating enzyme inhibition; Q9Y5K5; purified proteasome/UCH37, Ub-AMC cleavage fluorescence; inhibition, % (test concentration not listed); actives 0.33% (n = 330,000); AID 588478;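 active means mean inhibition over replicate wells above about 20%, limit read from the data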;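 further: 0% = compound-free wells with enzyme and 100% = wells lacking proteasome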
Target sequence (Q9Y5K5 whole entry, looked up): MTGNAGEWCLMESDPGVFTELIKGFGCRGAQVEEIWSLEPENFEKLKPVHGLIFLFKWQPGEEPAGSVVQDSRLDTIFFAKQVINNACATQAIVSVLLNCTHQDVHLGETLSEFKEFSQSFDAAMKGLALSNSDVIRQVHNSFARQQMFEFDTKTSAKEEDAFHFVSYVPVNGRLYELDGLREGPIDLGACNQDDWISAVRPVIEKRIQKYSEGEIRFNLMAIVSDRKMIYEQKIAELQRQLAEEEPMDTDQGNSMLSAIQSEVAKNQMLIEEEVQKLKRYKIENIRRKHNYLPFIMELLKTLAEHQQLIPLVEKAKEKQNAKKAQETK
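Material: human UCH37 enzyme supplied as purified proteasome complex / Amount: 0.15 nM proteasome as dispensed / Buffer or medium: pH 7.4 Tris-HCl (50 mM) with ovalbumin, ATP-MgCl2, DTT / Times: preincubation 30 min, reaction 25 min, room temperature / Technique: AMC fluorescence from Ub-AMC cleavage, excitation 355 nm, emission 460 nm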
GSTO1 inh: blocks human GSTO1 in RBBP9 counter-screen; P78417; recombinant GSTO1, activity-based probe fluorescence polarization; inhibition, % at 5.96 µM; actives 1.1% (n = 300,000); AID 1974;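 active means inhibition above the campaign mean inhibition plus 3 SD, cut at about 35% in these data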;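 further: 0% = GSTO1-1 with DMSO and 100% = wells lacking GSTO1-1 enzyme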
Target sequence (P78417 whole entry, looked up): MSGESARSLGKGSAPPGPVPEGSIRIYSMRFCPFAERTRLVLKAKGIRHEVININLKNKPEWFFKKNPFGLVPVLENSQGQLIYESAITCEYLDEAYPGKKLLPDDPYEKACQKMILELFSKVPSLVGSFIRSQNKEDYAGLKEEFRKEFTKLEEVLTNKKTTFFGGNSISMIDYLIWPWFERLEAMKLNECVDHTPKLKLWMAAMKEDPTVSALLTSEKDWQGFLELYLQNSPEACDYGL
Apaf-1 inh: blocks human Apaf-1 apoptosome activity; O14727; inhibition, % at 20 µM; reconstituted apoptosome caspase-3 activity, DEVD-Rh110 fluorescence; actives 0.71% (n = 330,000); active means inhibition of at least 40% at 20 µM;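 further: plate controls were DMSO wells for no effect and DEVD-CHO caspase inhibitor wells for full effect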
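System – cell-free apoptosome with Apaf-1, procaspase-3 and caspase-9 · Buffer or medium – pH 7.5 Hepes buffer with CHAPS, BSA, DTT · Also added – cytochrome c with DEVD-Rh110 · Times – 30 min compound preincubation, 50 min activation, room temperature · Technique – Rh110 fluorescence intensity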
PAD4 FP conf: PAD4 (human) inhibition, confirmed; shares compounds with PAD4 inh; recombinant PAD4, RCA probe fluorescence polarization; inhibition, % at 6.36 µM; actives 28% (n = 1,200); AID 488796;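 active means mean inhibition across replicates above the hit cutoff set by the earlier primary screen, cut at about 15% in these data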;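 further: inhibitors block active-site labeling by the probe so polarization falls; 0% = PAD4 with probe and DMSO and 100% = probe without PAD4 enzyme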
The depositor's hits bear a star; i = inactive; x = no result shown. Sampled rows, rich in hits. Any-hit rate of the full collection: about 2%.

SMILES	PP5 primary	PAD4 inh	Fh CTSL1 inh	UCH37 DUB inh	GSTO1 inh	Apaf-1 inh	PAD4 FP conf
COc1ccccc1N1CCN(C(=O)C(=O)NN=Cc2cccc(O)c2)CC1	x	x	x	1.6	x	x	x
Cc1ccc(C2(C)NC(=O)N(CC(=O)NC(=O)NC(C)(C)C)C2=O)cc1 (configuration not stated)	2.3	15.8*	-4.3	4.6	8.7	7.2	-6.3
Cc1cc2ncn(-c3ncccc3[N+](=O)[O-])c2cc1C	3.4	86.6*	-1.6	1.9	6.8	11.6	-1.5
CC(C(Sc1ccccc1N)c1ccccc1)[N+](=O)[O-] (configuration not stated)	0.7	17.6*	-0.5	x	-1.7	3.2	15.1*
O=C(NC1CCCCC1)C(c1cccs1)N(CCCN1CCOCC1)C(=O)c1ccc(-c2ccccc2)[nH]1 (configuration not stated)	2.2	63.3*	0.8	5.1	-0.1	-27.7	-5.3
COC(=O)c1cc(C(=O)c2ccc(Cl)cc2)n2c(=O)c(=CN(C)C)sc12	x	x	x	-13.0	x	x	x
CC(C)C(NC(=O)c1ccccc1)C(=O)NN=Cc1ccco1 (configuration not stated)	x	x	x	2.7	x	x	x
CCN1C=C(Cc2ccccc2C)C2=C(C1)C(c1ccccc1C)C(C#N)=C(N)O2 (configuration not stated)	3.7	17.3*	1.2	-5.6	-8.1	11.6	6.8
O=c1[nH]c(C(=NO)c2ccccc2)no1	x	x	x	6.8	x	x	x
COc1cccc(CNc2ccccn2)c1O	-2.0	2.1	1.1	x	5.1	0.9	x
COC(=O)c1cc(C)nc(Sc2ccccc2N)n1	-0.3	68.4*	-0.2	x	3.0	-29.5	77.9*
CCCCCCC1C(=NNC(=O)c2ccccc2)CCC1C(=O)OC (configuration not stated)	x	x	x	3.1	x	x	x
CC1=CC(C)(C)N2C(=O)C3(C(C#N)=C(N)OC4=C3C(=O)CC(C)(C)C4)c3c(C)c(C)cc1c32 (configuration not stated)	2.8	39.9*	-0.3	4.8	1.5	-5.7	-4.5
C#CCOCCOCCOCCNc1nc(N2CCN(C(=O)[C@H](CCCCN)n3cc([C@@H](N)C(C)CC)nn3)CC2)nc(N2CCN(C(=O)[C@H](Cc3cc4ccccc4[nH]3)n3cc([C@@H](N)CC(C)C)nn3)CC2)n1 (some centres not stated)	1.1	16.3*	6.1	1.7	-3.5	-1.7	4.3
CC(CC(=O)Nc1ccc(Cl)cc1Cl)=NNC(=O)C(=O)NCCO	x	x	x	4.4	x	x	x
COc1ccc(N2C(=O)CSC23C(=O)Nc2ccccc23)cc1 (configuration not stated)	-2.4	15.6*	-0.8	4.0	-3.4	-3.0	13.6
Cc1ccnc(NC(=O)c2cc3cc(F)ccc3s2)c1	2.4	17.4*	0.7	6.2	-7.8	14.3	25.1*
O=C(CCNS(=O)(=O)c1cccc(C(F)(F)F)c1)NCc1ccco1	x	27.1*	x	-0.4	x	-0.8	-0.6
N#CCCn1cc(C=NO)c(-c2ccc(F)cc2)n1	x	x	x	0.7	x	x	x
CCN1C=C(Cc2ccc(F)cc2)C2=C(C1)C(c1ccc(F)cc1)C(C#N)=C(N)O2 (configuration not stated)	5.7	23.8*	0.0	1.6	2.0	15.9	13.5
COc1cc(C2C(C(=O)c3ccc(C)o3)=C(O)C(=O)N2CCCn2ccnc2)cc(OC)c1OC (configuration not stated)	0.2	-4.3	0.6	4.4	-0.2	12.4	x
COc1ccc(-c2oc3cc(OC(C)=O)cc(OC(C)=O)c3c(=O)c2OC)cc1	x	x	x	-23.2	x	x	x
Cc1ccc(-n2c(C)cc(C=NNC(=O)CN(c3ccc(C)cc3C)S(C)(=O)=O)c2C)cc1	x	x	x	3.1	x	x	x
COCCOC(=O)C(C#N)c1nc2ccccc2nc1N1CCCC1 (configuration not stated)	-0.6	18.1*	0.8	-13.1	4.7	5.8	9.1
S=c1[nH]nc(C2CCCCC2)n1N=Cc1cccc(Br)c1	x	x	x	5.9	x	x	x
SMILES	PP5 primary	PAD4 inh	Fh CTSL1 inh	UCH37 DUB inh	GSTO1 inh	Apaf-1 inh	PAD4 FP conf
COc1cccc(C=c2sc(=CC(=O)c3ccc(C)cc3)[nH]c2=O)c1OC	x	x	x	1.5	x	x	x
COc1ccc(C(=O)ON=C2CCN(c3ccc([N+](=O)[O-])cc3)CC2)cc1	4.4	-2.8	0.8	6.8	-8.5	11.9	x
Cc1ccc(-c2nn(-c3ccccc3)cc2C=NNC(=O)c2ccc(Br)o2)cc1	x	x	x	-5.6	x	x	x
CCOC(=O)c1ccc(S(=O)(=O)Nc2nc3cc(S(=O)(=O)NC4=NCCCCC4)ccc3s2)cc1	-1.2	29.0*	4.0	6.7	-1.8	-5.8	26.0*
COc1ccc(O)c(C=NN2CCOCC2)c1	x	x	x	3.3	x	x	x
Cc1nnc(N/N=C/c2c(Cl)cccc2Cl)n1N	-1.1	33.3*	1.5	x	7.6	-5.5	7.5
COC(=O)c1c(N)n(CCCN2CCOCC2)c2nc3ccccc3nc12	0.5	-6.5	2.7	i	6.4	-71.9	x
COc1ccc(C(N)c2nccc3cc(OC)c(OC)cc23)cc1OC (configuration not stated)	2.8	21.6*	26.3*	-1.8	39.3*	18.4	-1.1
CC(CC(=O)Nc1ccc(Cl)cn1)=NNC(=O)Cc1cccs1	x	x	x	6.4	x	x	x
Fc1ccc(NN=C/C=C/c2ccccc2)c(F)c1	x	x	x	1.0	x	x	x
Cc1nonc1OC(C)CNc1ccc([N+](=O)[O-])cc1 (configuration not stated)	1.6	56.0*	-2.0	6.1	3.4	0.7	5.8
C(=NN1CCOCC1)c1cn(-c2ccccc2)nc1-c1ccccc1	x	x	x	1.4	x	x	x
O=c1c2c([N+](=O)[O-])cc([N+](=O)[O-])cc2sn1Cc1ccccc1	-0.9	0.9	0.3	x	-3.4	-1.1	x
CNC(=O)c1c(C)[nH]c(=S)c(C#N)c1-c1ccco1	1.8	26.0*	3.9	8.1	7.7	-18.7	3.2
O=C(Cc1csc(N2CCOCC2)n1)NN=Cc1cccc(O)c1	x	x	x	0.8	x	x	x
CN(CC(=O)Nc1cccc(F)c1)C(=O)c1cccc2ccccc12	2.1	-3.1	x	2.2	x	0.2	x
CCC(C)[C@H](NC(=O)N1CC(=O)Nc2ccccc21)C(=O)N[C@@H](Cc1c[nH]c2ccccc12)C(=O)O (some centres not stated)	1.4	0.8	5.0	4.5	2.9	-8.0	x
CC(=O)NC(c1cccs1)c1cc([N+](=O)[O-])c2cccnc2c1O (configuration not stated)	4.9	25.5*	5.0	20.4*	28.3	x	4.0
O=C(Oc1ccc(-c2cnc3ccccc3n2)cc1)c1ccc(Br)o1	1.5	39.1*	-3.1	-3.4	5.2	-3.4	27.1*
